Legend:
RI-1 cell line xenograft = experiment: Mouse xenograft model with the ABC DLBCL RI-1 cell line; assay type: in vivo; details: NOD-Scid mice, RI-1 xenograft; for tolerability / general toxicity and body weight: 100 mg kg^-1 IP
Method in brief: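 NOD-Scid mice were inoculated subcutaneously with RI-1 ABC-DLBCL cells (15 × 10^6). They were split into groups of n = 4 given test compound at 100 mg kg−1 IP once every 5 days, or control vehicle. Tumor volume (mm3) and body weight were followed to day 15.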

K-562 cell line = experiment: NCI-60 cancer cell line panel, growth inhibition; assay type: cell-based; details: Homo sapiens, K562
[1] = test system: human umbilical vein endothelial cells (HUVEC); details: HUVEC tube formation; previously developed inhibitors; cited from earlier work
EphA3 = target: T1, EphA3 (Homo sapiens, UniProt P29320); details: EphA3, DSF; first generation inhibitors; ref 8d; cited from earlier work
T1 sequence (P29320 21-983): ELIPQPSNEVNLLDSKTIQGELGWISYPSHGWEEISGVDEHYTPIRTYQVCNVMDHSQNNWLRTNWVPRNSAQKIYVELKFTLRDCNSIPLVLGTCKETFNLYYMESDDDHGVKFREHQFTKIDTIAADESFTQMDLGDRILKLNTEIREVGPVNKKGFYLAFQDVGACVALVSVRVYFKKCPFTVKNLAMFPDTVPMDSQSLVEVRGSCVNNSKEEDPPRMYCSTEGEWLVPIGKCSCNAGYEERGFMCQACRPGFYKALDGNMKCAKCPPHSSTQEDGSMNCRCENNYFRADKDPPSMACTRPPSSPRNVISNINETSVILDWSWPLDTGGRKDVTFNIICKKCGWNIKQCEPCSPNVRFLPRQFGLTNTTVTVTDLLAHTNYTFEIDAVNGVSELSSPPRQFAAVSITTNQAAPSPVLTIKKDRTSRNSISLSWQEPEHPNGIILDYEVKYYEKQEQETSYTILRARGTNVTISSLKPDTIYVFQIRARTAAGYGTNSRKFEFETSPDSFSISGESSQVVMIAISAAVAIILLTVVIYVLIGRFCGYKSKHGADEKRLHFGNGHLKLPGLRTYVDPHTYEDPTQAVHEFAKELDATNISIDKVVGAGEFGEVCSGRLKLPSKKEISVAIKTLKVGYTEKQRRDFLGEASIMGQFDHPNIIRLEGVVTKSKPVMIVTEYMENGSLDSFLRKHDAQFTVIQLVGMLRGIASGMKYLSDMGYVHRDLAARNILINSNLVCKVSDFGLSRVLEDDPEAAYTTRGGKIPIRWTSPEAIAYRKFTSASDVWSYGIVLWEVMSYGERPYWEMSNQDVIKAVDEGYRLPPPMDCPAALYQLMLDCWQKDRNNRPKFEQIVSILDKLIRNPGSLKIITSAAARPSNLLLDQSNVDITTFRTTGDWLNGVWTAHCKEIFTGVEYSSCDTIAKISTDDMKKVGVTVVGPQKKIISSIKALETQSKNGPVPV

SMILES	tolerability / general toxicity and body weight (RI-1 cell line xenograft)	GI50 (K-562 cell line)	xenograft tumor size versus control group (RI-1 cell line xenograft; 100 mg kg^-1 IP once every 5 days, day 15)	inhibition of total branching points [1]	inhibition of total loops [1]	inhibition of tube length [1]	Thermal shift (ΔTm) (EphA3)
Cc1ccc(-n2nc(C(C)(C)C)cc2NC(=O)Nc2ccc(-n3c(N)c(C(N)=O)c4nc5ccccc5nc43)cc2)cc1 [Compound 8a]	very toxic already after the first dose	0.031 µM	–	–	–	–	–
CC(C)(C)c1cc(NC(=O)Nc2ccc(-n3c(N)c(C(N)=O)c4nc5ccccc5nc43)cc2)n(-c2ccc3ncccc3c2)n1 [Compound 8b]	well tolerated with no general toxicity or body-weight loss	< 0.01 µM	three times smaller	–	–	–	–
NC(=O)c1c(N)n(-c2ccc(NC(=O)Nc3cccc(C(F)(F)F)c3)cc2)c2nc3ccccc3nc12 [Compound 2]	–	–	–	9%	13%	5%	–
Cc1ccc(O)cc1-n1c(N)c(C(N)=O)c2nc3ccccc3nc21 [Compound 1]	–	–	–	23%	21%	9%	11.2 °C

Reference: publication PMC7557569 (RSC Medicinal Chemistry, 2020)
